Test results taken from ChEMBL document CHEMBL1153739, “Chemical constituents of the bark of Machilus wangchiana and their biological activities” (J Nat Prod, 2009).

Assays:
[1] = Antiinflammatory activity in rat PMNC assessed as inhibition of platelet activating factor-induced beta-glucuronidase release at 10 uM treated 15 mins before PAF by spectrophotometry; type: functional
[2] = Hepatoprotective activity in rat WB-F344 cells assessed as inhibition of D-galactosamine-induced cytotoxicity at 100 uM treated 1 hr before D-galactosamine challenge after 24 hrs by MTT assay; type: functional
Summary of the method: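 Cells plated at 1 × 10⁴ per well in DMEM with 10% fetal calf serum, penicillin and streptomycin, precultured 24 h at 37 °C, 5% CO₂. Sample added in fresh medium 1 h before 50 mM DL-galactosamine for 24 h. Sample toxicity run in parallel without galactosamine. MTT 0.5 mg/mL for 4 h, formazan dissolved in DMSO, OD 490 nm, % inhibition calculated.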

BGC-823 = assay: Cytotoxicity against human BGC823 cells; type: functional, cell-based
A2780 = assay: Cytotoxicity against human A2780 cells; type: functional, cell-based

Work on `C#CCCCCCCCC/C=C/C1=C[C@H](C)OC1=O` [HAMABIWALACTONE A] yielded an inhibition at 10 µM [1] of 60%.

`O=C(O)C[C@]12OC(=O)C[C@H]1O[C@@H]1Cc3c(O)cc(O)cc3O[C@@H]12` showed an inhibition at 10 µM [1] of 46% and an inhibition at 100 µM [2] of 40%.

`COc1cc([C@H]2c3cc(O)c(OC)cc3C[C@@H](C)[C@@H]2C)ccc1O` gave an inhibition at 10 µM [1] of 48%.

Compound `CC[C@@]1(O)C(=O)OCc2c1cc1n(c2=O)Cc2cc3ccccc3nc2-1` [CAMPTOTHECIN] has an IC50 (BGC-823) of 210 nM.

`COC(=O)c1cc(OC)c2c(c1-c1c(CO)cc(OC)c3c1OCO3)OCO2` [BICYCLOL] gave an inhibition at 100 µM [2] of 41%.

In the case of `COc1cc([C@@H](OC)[C@@H](C)C(C)=O)ccc1O`, the inhibition at 10 µM [1] is reported as 67% and the inhibition at 100 µM [2] is reported as 47%.

With `C=C1OC(=O)/C(=C/CCCCCCCCCCCCCCCCC)[C@H]1O` the IC50 (BGC-823) was 130 nM and the IC50 (A2780) was 2660 nM.

`COc1cc([C@@H](O)[C@@H](C)C(C)=O)ccc1O` gave an inhibition at 100 µM [2] of 43%.

`COc1cc([C@@H]2c3c(cc(OC)c(O)c3OC)C[C@@H](C)[C@H]2C)ccc1O` showed an inhibition at 10 µM [1] of 47%.

Compound `COc1cc(C[C@@H](C)[C@@H](C)Cc2ccc(O)c(OC)c2)ccc1O` [MESODIHYDROGUAIARETIC ACID] has an inhibition at 10 µM [1] of 54%.

`COc1cc([C@H]2OC(=O)[C@](C)(O)[C@@H]2C)ccc1O` gave an inhibition at 10 µM [1] of 76% and an inhibition at 100 µM [2] of 39%.

For `CCO[C@H](c1ccc(O)c(OC)c1)[C@@H](C)C(C)=O`, the inhibition at 10 µM [1] was 42% and the inhibition at 100 µM [2] was 54%.
